In ChEMBL document CHEMBL1909624, “BRN-103, a novel nicotinamide derivative, inhibits VEGF-induced angiogenesis and proliferation in human umbilical vein endothelial cells” (2011):
Active and inactive are the calls of the source. No cut-off for these calls is given here.

Columns and labels:
HUVEC [1] = test: Antiangiogenic activity in HUVEC assessed as decrease in VEGF-induced cell migration at 10 uM after 24 hrs by transwell migration assay; format: functional, cell-based; settings: Homo sapiens
[2] = target: Vascular endothelial growth factor receptor 2 (Homo sapiens) (UniProt P35968); test: Inhibition of VEGFR2 phosphorylation at tyr-1175 in VEGF-stimulated HUVEC preincubated for 1 hr before VEGF induction measured after 5 mins by Western blot analysis
Sequence of Vascular endothelial growth factor receptor 2 (Homo sapiens) (P35968 whole entry): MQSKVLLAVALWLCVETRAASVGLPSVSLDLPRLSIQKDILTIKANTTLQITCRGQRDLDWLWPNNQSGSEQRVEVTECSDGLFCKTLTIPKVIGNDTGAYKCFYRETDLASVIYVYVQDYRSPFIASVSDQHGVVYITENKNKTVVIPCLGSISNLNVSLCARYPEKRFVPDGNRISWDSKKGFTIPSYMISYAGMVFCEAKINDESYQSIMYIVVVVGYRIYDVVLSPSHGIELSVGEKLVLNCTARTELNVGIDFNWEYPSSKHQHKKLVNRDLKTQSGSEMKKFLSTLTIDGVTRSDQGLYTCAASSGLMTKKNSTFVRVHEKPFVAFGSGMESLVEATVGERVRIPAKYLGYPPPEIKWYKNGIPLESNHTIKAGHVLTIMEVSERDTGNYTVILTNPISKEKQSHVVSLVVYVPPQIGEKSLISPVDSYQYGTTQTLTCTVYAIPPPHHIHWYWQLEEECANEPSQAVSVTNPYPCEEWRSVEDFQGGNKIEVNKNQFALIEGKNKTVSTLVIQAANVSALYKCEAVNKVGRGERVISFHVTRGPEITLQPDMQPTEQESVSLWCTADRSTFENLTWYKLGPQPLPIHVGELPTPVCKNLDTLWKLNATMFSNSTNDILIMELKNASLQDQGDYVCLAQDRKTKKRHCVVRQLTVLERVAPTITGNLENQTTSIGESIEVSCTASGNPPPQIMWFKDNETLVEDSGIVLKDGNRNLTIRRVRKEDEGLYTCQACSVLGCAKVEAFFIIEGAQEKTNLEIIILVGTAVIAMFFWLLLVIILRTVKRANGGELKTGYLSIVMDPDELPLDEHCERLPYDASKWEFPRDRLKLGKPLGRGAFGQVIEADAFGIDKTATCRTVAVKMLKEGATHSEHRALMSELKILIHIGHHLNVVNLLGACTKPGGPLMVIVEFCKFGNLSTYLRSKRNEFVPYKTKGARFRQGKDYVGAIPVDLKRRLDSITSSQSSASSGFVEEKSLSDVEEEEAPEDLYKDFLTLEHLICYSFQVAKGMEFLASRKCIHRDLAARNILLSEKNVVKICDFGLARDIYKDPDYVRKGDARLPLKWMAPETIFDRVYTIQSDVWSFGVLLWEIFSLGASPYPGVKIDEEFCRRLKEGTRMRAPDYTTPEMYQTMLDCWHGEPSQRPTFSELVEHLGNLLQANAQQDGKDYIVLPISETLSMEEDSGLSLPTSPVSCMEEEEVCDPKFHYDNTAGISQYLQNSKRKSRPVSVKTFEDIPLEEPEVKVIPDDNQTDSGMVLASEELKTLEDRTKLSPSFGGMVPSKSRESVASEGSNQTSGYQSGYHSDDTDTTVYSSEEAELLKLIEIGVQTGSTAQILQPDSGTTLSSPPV
Outline: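 HUVECs were pretreated with compound for 1 h, stimulated with 10 ng/ml VEGF for 5 min, and lysed. Western blot used an anti-phospho-VEGFR2 antibody, with total VEGFR and β-actin as internal controls. Blot representative of three separate experiments.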

HUVEC [3] = test: Antiangiogenic activity in HUVEC assessed as decrease in VEGF-induced cell migration after 24 hrs by transwell migration assay; format: functional, cell-based; settings: Homo sapiens
Outline: (§1)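 HUVECs were seeded in a Boyden chamber on a porous membrane, with test compound in 0.1% EBM in the upper chamber and 10 ng/ml VEGF in the lower. After 24 h, cells that had crossed the pores were counted. Mean of three independent experiments with SD; ANOVA with Dunnett's post-hoc test.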

[4] = target: T1, Nitric oxide synthase 3 (Homo sapiens) (UniProt P29474); test: Inhibition of eNOS phosphorylation at […] in VEGF-stimulated HUVEC preincubated for 1 hr before VEGF induction measured after 1 hr by Western blot analysis
T1 sequence (whole entry): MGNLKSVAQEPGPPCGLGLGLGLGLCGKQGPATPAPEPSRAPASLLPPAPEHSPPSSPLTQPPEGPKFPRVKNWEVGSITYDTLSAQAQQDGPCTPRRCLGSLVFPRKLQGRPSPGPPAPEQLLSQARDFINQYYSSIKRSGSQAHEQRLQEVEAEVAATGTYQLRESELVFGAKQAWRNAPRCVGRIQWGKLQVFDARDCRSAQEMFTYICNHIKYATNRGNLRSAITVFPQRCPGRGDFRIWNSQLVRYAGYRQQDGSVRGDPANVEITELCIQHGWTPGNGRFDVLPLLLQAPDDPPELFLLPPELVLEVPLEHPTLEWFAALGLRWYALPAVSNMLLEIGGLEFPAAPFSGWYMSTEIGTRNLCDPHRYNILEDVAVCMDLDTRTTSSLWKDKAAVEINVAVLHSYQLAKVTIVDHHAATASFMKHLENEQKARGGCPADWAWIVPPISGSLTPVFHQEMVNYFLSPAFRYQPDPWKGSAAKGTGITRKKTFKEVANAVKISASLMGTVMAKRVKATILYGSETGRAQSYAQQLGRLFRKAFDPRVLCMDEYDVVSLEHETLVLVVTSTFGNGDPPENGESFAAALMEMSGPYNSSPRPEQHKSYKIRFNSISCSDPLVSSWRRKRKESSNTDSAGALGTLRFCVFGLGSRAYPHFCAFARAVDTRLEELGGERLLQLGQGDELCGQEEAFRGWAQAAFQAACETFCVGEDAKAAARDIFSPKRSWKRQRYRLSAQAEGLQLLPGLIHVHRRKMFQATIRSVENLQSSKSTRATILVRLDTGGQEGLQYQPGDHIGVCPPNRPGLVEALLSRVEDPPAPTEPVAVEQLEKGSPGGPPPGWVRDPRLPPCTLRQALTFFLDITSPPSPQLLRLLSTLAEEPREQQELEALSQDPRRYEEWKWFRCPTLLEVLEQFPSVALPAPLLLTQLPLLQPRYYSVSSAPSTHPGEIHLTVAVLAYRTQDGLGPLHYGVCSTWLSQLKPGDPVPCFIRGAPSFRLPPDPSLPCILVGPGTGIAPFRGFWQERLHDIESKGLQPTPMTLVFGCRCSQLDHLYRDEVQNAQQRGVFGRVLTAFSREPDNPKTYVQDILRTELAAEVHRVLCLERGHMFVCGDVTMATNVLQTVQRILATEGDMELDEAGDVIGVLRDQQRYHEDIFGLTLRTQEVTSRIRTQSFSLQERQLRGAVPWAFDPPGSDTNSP
Outline: (§2)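 0.1% serum-starved HUVECs were pretreated with compound for 1 h, then given 10 ng/ml VEGF for 5 min (p-ERK), 30 min (p-AKT) or 1 h (p-eNOS). Lysates were Western-blotted with phospho-specific and total AKT, ERK and eNOS antibodies. Bands were quantified as the mean of three experiments with SD; ANOVA with Dunnett's test.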

HUVEC [5] = test: Antiangiogenic activity in HUVEC assessed as decrease in VEGF-induced cell migration after 24 hrs by wound healing assay; settings: Homo sapiens
HUVEC [6] = test: Inhibition of AKT phosphorylation at Ser-473 in VEGF-stimulated HUVEC preincubated for 1 hr before VEGF induction measured after 30 mins by Western blot analysis; format: cell-based; settings: Homo sapiens; outline: as §2
HUVEC [7] = test: Antiangiogenic activity in HUVEC assessed as inhibition of VEGF-induced cell proliferation by BrdU incorporation assay; format: functional, cell-based; settings: Homo sapiens
Outline: (§3)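 DNA synthesis was measured by BrdU incorporation in 0.1% serum-starved HUVECs stimulated with VEGF, with or without compound. Incorporated BrdU was detected with an anti-BrdU monoclonal antibody using a commercial ELISA kit. Mean of three experiments with SD; ANOVA with Dunnett's post-hoc test.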

HUVEC [8] = test: Inhibition of ERK phosphorylation at Thr202/Tyr204 in VEGF-stimulated HUVEC preincubated for 1 hr before VEGF induction measured after 5 mins by Western blot analysis; format: cell-based; settings: Homo sapiens; outline: as §2
HUVEC [9] = test: Antiangiogenic activity in VEGF-stimulated HUVEC assessed as inhibition of capillary tube formation preincubated for 1 hr measured after 6 hrs by photographic analysis; format: functional, cell-based; settings: Homo sapiens
Outline: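 HUVECs were pretreated with compound for 1 h, then seeded at 4–7 × 10⁴ cells on growth factor-reduced Matrigel in EBM with or without 10 ng/ml VEGF. After 6 h, tubes were photographed at ×100 and counted manually in low-power fields. Mean of three experiments with SD.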

Aorta = test: Inhibition of VEGF-induced angiogenesis in C57BL/6 mouse aortic rings assessed as decrease in microvessel sprouting after 7 days; format: functional, tissue-based
HUVEC [10] = test: Cytotoxicity against human HUVEC; format: functional
HUVEC [11] = test: Antiangiogenic activity in HUVEC assessed as decrease in VEGF-induced cell migration at 50 uM after 24 hrs by transwell migration assay; format: functional, cell-based; settings: Homo sapiens
HUVEC [12] = test: Antiangiogenic activity in HUVEC assessed as decrease in VEGF-induced cell migration at 25 uM after 24 hrs by transwell migration assay; format: functional, cell-based; settings: Homo sapiens
HUVEC [13] = test: Antiangiogenic activity in HUVEC assessed as decrease in VEGF-induced cell migration at 1 uM after 24 hrs by transwell migration assay; format: functional, cell-based; settings: Homo sapiens; outline: as §1
HUVEC [14] = test: Inhibition of ERK phosphorylation at Thr202/Tyr204 in VEGF-stimulated HUVEC at 1 uM preincubated for 1 hr before VEGF induction measured after 5 mins by Western blot analysis; format: cell-based; settings: Homo sapiens; outline: as §2
[15] = target: T1, Nitric oxide synthase 3 (Homo sapiens); test: Inhibition of eNOS phosphorylation at […] in VEGF-stimulated HUVEC at 1 uM preincubated for 1 hr before VEGF induction measured after 1 hr by Western blot analysis; outline: as §2
HUVEC [16] = test: Inhibition of AKT phosphorylation at Ser-473 in VEGF-stimulated HUVEC at 1 uM preincubated for 1 hr before VEGF induction measured after 30 mins by Western blot analysis; format: cell-based; settings: Homo sapiens; outline: as §2
HUVEC [17] = test: Antiangiogenic activity in HUVEC assessed as inhibition of VEGF-induced cell proliferation at 1 uM by BrdU incorporation assay; format: functional, cell-based; settings: Homo sapiens; outline: as §3

With O=C(Nc1cccc(Cl)c1)c1cccnc1NC1CCN(Cc2ccccc2)CC1 the Activity (HUVEC [1]) was “Active”, the inhibition [2] was “Dose-dependent effect” and the Activity (HUVEC [3]) was “Dose-dependent effect”. The inhibition [4] was “Dose-dependent effect”, the Activity (HUVEC [5]) was “Dose-dependent effect” and the inhibition (HUVEC [6]) was “Dose-dependent effect”. For the same compound, the inhibition (HUVEC [7]) was “Dose-dependent effect”, the inhibition (HUVEC [8]) was “Dose-dependent effect” and the inhibition (HUVEC [9]) was “Dose-dependent effect”. The inhibition (Aorta) was “Dose-dependent effect” and the IC90 (HUVEC [10]) was 9.42 µM.
With O=C(Nc1cccc(Cl)c1)c1cccnc1NC[C@@H]1CN(Cc2ccc(F)cc2)C(=O)CO1 the Activity (HUVEC [11]) was “Active” and the IC90 (HUVEC [10]) was greater than 50 µM.
In the case of COc1ccc(C(=O)N2CCN(c3ncccc3C(=O)Nc3cccc(Cl)c3)CC2)cc1, the Activity (HUVEC [11]) is reported as “Active” and the IC90 (HUVEC [10]) is reported as greater than 50 µM.
With O=C(Nc1cccc(Cl)c1)c1cccnc1N1CCN(C(=O)c2cccc(F)c2)CC1 the Activity (HUVEC [11]) was “Active” and the IC90 (HUVEC [10]) was greater than 50 µM.
In the case of O=C(Nc1cccc(Cl)c1)c1cccnc1NC1CCN(CO)CC1, the Activity (HUVEC [12]) is reported as “Active” and the IC90 (HUVEC [10]) is reported as 29.2 µM.
In the case of CCN(CC)CCNC(=O)c1c(C)[nH]c(/C=C2\C(=O)Nc3ccc(F)cc32)c1C [SUNITINIB], the Activity (HUVEC [13]) is reported as “Active”, the inhibition (HUVEC [14]) is reported as “Active” and the inhibition [15] is reported as “Active”. For the same compound, the inhibition (HUVEC [16]) was “inactive”, the inhibition (HUVEC [17]) was “Active” and the IC90 (HUVEC [10]) was 1 µM.
